Laboratory results: the RNAGym collection of RNA variant scans (doi:10.1126/science.aae0568)
This sample holds only a part of the variants without activity.

B1: tRNA (parent)
chain: GUUCCGUUGGCGUAAUGGUAACGCGUCUCCCUCCUAAGGAGAAGACUGCGGGUUCGAGUCCCGUACGGAACG

Variants of: B1
Assay: yeast fitness relative to wild type (ratio to wild type); higher = fitter; tRNA-Arg(CCU), competitive growth, 37 C, YPD
How it was run: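 Start and end populations of a pooled competition were compared by 100-nucleotide paired-end sequencing of gene amplicons. The Saccharomyces cerevisiae strains carried tRNA-Arg(CCU) gene variants at the native genomic locus, synthesised with a 3% per-site mutation rate at 69 sites, and competed in YPD at 37°C for 24 hours in six parallel replicates. Darwinian fitness relative to wild type was based on the change in genotype frequencies. Genotypes required ≥ 100 starting reads, and estimates < 0.5 were set to 0.5.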

Point of comparison: G6C C31A, yeast fitness 0.808. Against it:
- G6C C22A C31G — lower, ≤ 0.5
- G6A U13A G17A G23C A45G — lower, 0.602
- G6C C30U C61G — lower, ≤ 0.5
- G6C G10A U16G C24U G50C — lower, 0.609
- G6C C30U — lower, 0.784
- G6C C30A — lower, 0.763
- G6C A37U U53C A69U — lower, ≤ 0.5
- G6A U32C — higher, 0.839
- G6C A15U G23A C29U A43G — lower, ≤ 0.5
- G6A U64C — higher, 0.874
- G6C A14G C27A A42C G52A G56A G63C — lower, ≤ 0.5
- G6C C22A G41A G44A C46A G52A C66U — lower, ≤ 0.5
- G6C C11G G41A A42C G50C A70G — lower, ≤ 0.5
- G6C A14G A20C C66U — lower, ≤ 0.5
- G6A U47G U54C — lower, ≤ 0.5
- G6C C24A C46G G52A — lower, 0.695
- G6C A14C C29U C34G C46U A57G C66A G68C — lower, ≤ 0.5
- G6A U16C C34G G51A — lower, ≤ 0.5
- G6C C11A — lower, 0.659
- G6C C11U — higher, 0.872
- G6A U8G A36G — lower, ≤ 0.5
- G6C A15C A21C C34U A37U G56C U59G — lower, ≤ 0.5
- G6A U13A U16A C24G C33G C62G — lower, ≤ 0.5
- G6A U13C C27G A37U C60A — lower, ≤ 0.5
- G6C C22A C34A A70C — lower, 0.525
- G6C C31G C46A G63C A65U — lower, ≤ 0.5
- G6C G12A A21G C66U — lower, ≤ 0.5
- G6C C31U — higher, 0.93
- G6C C11U C34G — lower, ≤ 0.5
- G6C C31U U53C C62U — lower, ≤ 0.5
- G6C C24U G38C A40G A65G — lower, ≤ 0.5
- G6C A15U G23C C31G G41C G48C G67C — lower, ≤ 0.5
- G6C C49U U53A C66U A70U — lower, ≤ 0.5
- G6C C34G A45U G68C — lower, ≤ 0.5
- G6A U13A A40G A42G A57C C66U — lower, 0.525
- G6C G17A A37G C60G A70U — lower, ≤ 0.5
- G6C G12A U35A — lower, 0.55
- G6C C33G C34U C49U U64A — lower, ≤ 0.5
- G6C C27A G44A — lower, 0.629
- G6C C46A G63A — lower, 0.689
- G6C C11G A15C G25C C27G C30G G38C C61G U64G — lower, ≤ 0.5
- G6C C24U U47C A57U — lower, ≤ 0.5
- G6C C11U C31G A36G G48C G67C — lower, ≤ 0.5
- G6C C11U A45U — lower, 0.559
- G6A U59G — higher, 0.912
- G6A U59A — lower, 0.715
- G6A U59C — higher, 0.893
- G6C A45U — higher, 0.823
- G6C A42G — higher, 0.815
- G6A U13G U35C A57C — lower, ≤ 0.5
- G6C C11G A20G G48C A57G U59A C60A — lower, ≤ 0.5
- G6C C11A C22U U47C C66A — lower, ≤ 0.5
- G6C A15C A21C C34U A37U C55A U59C C61A C62U — lower, 0.537
- G6A U16C C22U A37U C49A C62U — lower, ≤ 0.5
- G6C C11G A14U A20G C22U G44A C55A — lower, ≤ 0.5
- G6C C11G A15C G25C C27G C30G G38C A70C — lower, ≤ 0.5
- G6A U32C A37G C55A A65U G68C — lower, ≤ 0.5
- G6C C30A C34A A43C C62U — lower, ≤ 0.5
- G6C A36U A43G G48A C49U U53C — lower, ≤ 0.5
- G6C C46G C62U G63A C66U — lower, ≤ 0.5
- G6C C22U — lower, 0.706
- G6C C60G — lower, 0.731
- G6A U13A A37C — lower, ≤ 0.5
- G6C A14C C24U C27G C29A A70G — lower, ≤ 0.5
- G6C C22G U64A — lower, ≤ 0.5
- G6C A65G — higher, 0.94
- G6C G9A A21U U28G C34U G63A — lower, ≤ 0.5
- G6C A14U G18C C49U — lower, ≤ 0.5
- G6A U13A A14G A42U — lower, ≤ 0.5
- G6C G17A A36U G58C — lower, ≤ 0.5
- G6C C29U C34U — lower, 0.561
- G6A U19A A20G G23A — lower, ≤ 0.5
- G6C A20U — higher, 0.812
- G6C A15C A21C C34U A37U A69U — lower, ≤ 0.5
- G6C A45C G58A — lower, 0.587
- G6A U59C C62U — lower, 0.543
- G6C C11A C34G A65G — lower, ≤ 0.5
- G6A U8G A42U C61G — lower, ≤ 0.5
- G6C C62A G67C — lower, ≤ 0.5
- G6A U19G U53C — lower, ≤ 0.5
- G6C C11G A15C G25C C27G C30G G38C A40G — lower, ≤ 0.5
- G6A U13G U28G — lower, 0.511
- G6C C31A C33U C62U — lower, ≤ 0.5
- G6C A15G C22A C29G A37C — lower, ≤ 0.5
- G6C G17A A36U C46A U53C C66A — lower, ≤ 0.5
- G6C C55U A70G — lower, 0.7
- G6C C33A A40G A57U — lower, ≤ 0.5
- G6A U19G A43U A65G G68A — lower, ≤ 0.5
- G6A U35C G44A G48C C55G A69U — lower, ≤ 0.5
- G6C C11A C22A C29G — lower, ≤ 0.5
- G6C G10A C27A — lower, 0.586
- G6C A36G — higher, 0.875
- G6C A36C — lower, 0.53
- G6C A36U — lower, 0.653
- G6C C33G A36C — lower, ≤ 0.5
- G6C G12A A21G — lower, 0.552
- G6C G10C — lower, 0.649
- G6C C24G A57U — lower, ≤ 0.5
- G6A U26C A69U — lower, 0.664
- G6C C55U — higher, 0.873
- G6C A42G U53C C62U — lower, ≤ 0.5
- G6A U54G G58A — lower, ≤ 0.5
- G6C A57G — higher, 0.968
- G6C A45C C55U A69C — lower, ≤ 0.5
- G6C G10A A14C U16A C27U C33U — lower, ≤ 0.5
- G6C C11U C34G U47G — lower, ≤ 0.5
- G6C A15C — lower, 0.689
- G6C C31A G38A A65G — lower, ≤ 0.5
- G6C A15G G51A — lower, ≤ 0.5
- G6C C30G A36C G58A — lower, ≤ 0.5
- G6C A20G C61G — lower, ≤ 0.5
- G6C C11U C24A — lower, ≤ 0.5
- G6C A14C C27U — lower, 0.539
- G6C A14G C49G G50A G58A — lower, ≤ 0.5
- G6C C29U C31U U54G A65U G67A — lower, ≤ 0.5
- G6C A45C C46G C55U — lower, ≤ 0.5
- G6C C49U — higher, 0.965
- G6C C29A A40G G51C — lower, 0.657
- G6A U16G A21G — lower, 0.544
- G6C A42U G67A — lower, ≤ 0.5
- G6C A37C G51A U53C — lower, ≤ 0.5
- G6C C22A C31G A70C — lower, ≤ 0.5
- G6C A21G G48A A57C G67A — lower, ≤ 0.5
- G6A U47C — higher, 0.878
- G6A U47A — lower, 0.692
- G6C C24G C30G — lower, ≤ 0.5
- G6C C30U C46A G67C — lower, ≤ 0.5
- G6C A42C A65G C66G — lower, 0.532
- G6C C33G G41C G56C G58A G63C A65U — lower, ≤ 0.5
- G6A U8C C62U G67A — lower, ≤ 0.5
- G6C A20G A42U — lower, 0.63
- G6C A21C C22G — lower, ≤ 0.5
- G6C A14U A36G A42G G52A G58A — lower, ≤ 0.5
- G6A U32A A45U A69C — lower, 0.565
- G6C A37U A43U — lower, 0.525
- G6C A70C — higher, 0.938
- G6C A70G — higher, 0.948
- G6C A14U A36G A40G C46A C62U — lower, ≤ 0.5
- G6C C24G — lower, 0.686
- G6C C24A — lower, 0.525
- G6C G17A C24A U32C A45C C60A A69U — lower, ≤ 0.5
- G6C A14G U16C A42U G52U — lower, ≤ 0.5
- G6C A42C C62G — lower, ≤ 0.5
- G6C C27U G56A C61U — lower, ≤ 0.5
- G6A U28A G68A — lower, 0.533
- G6C A42G C46A — lower, 0.695
- G6A U8C C62U — lower, 0.604
- G6C A21G G48A — higher, 0.977
- G6C G12A G58C C61U A69C — lower, ≤ 0.5
- G6C A14G U28A C46G U54C G68U — lower, ≤ 0.5
- G6C G17A U19G A69U — lower, ≤ 0.5
- G6C C11U A65U — lower, 0.578
- G6C C61G — lower, 0.675
- G6C C61U — lower, 0.726
- G6C C30A A42C — lower, 0.546
- G6C A20U C30G C61A — lower, ≤ 0.5
- G6C G17A A36G C60U G63C — lower, ≤ 0.5
- G6C C27A A42C G52A G56A G63C — lower, ≤ 0.5
- G6C A43G C49U C60A C62A — lower, 0.691
- G6A U16A — lower, 0.769
- G6A U16C — higher, 0.974
- G6A U13C C22G C55G — lower, ≤ 0.5
- G6C G12A U47A G51C A65G — lower, ≤ 0.5
- G6C C33G A36C C49A G56A C60G A70U — lower, ≤ 0.5
- G6A U32C G44A C46A G52A C66U — lower, 0.567
- G6C C11A C34G C66A — lower, ≤ 0.5
